In ChEMBL document CHEMBL5506039, “Discovery and Optimization of Tambjamines as a Novel Class of Antileishmanial Agents” (J Med Chem, 2024):

Columns and labels:
Leishmania mexicana [1] = experiment: Antileishmanial activity against Leishmania mexicana MNYC/BZ/62/M379 amastigotes expressing red-shifted firefly luciferase from integrated ribosomal (28S) RNA locus infected in mouse J774.A1 cells assessed as parasite survival at 0.1 uM measured after 96 hrs by luminescence based analysis relative to control; assay type: functional; details: MNYC/BZ/62/M379, J774.A1
[2] = Cytotoxicity against mouse J774.A1 cells assessed as cell survival at 0.1 uM measured after 96 hrs by SYBR Green II dye based analysis relative to control; assay type: toxicity; details: read-out: Survival
Procedure, shortened: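 Uninfected J774A.1 mouse macrophages were plated at 1 × 10⁴ cells/well in DMEM with 10% heat-inactivated FBS and left 3 h at 37 °C to reattach. Compounds were added from DMSO, and analogues were screened at 0.1 μM. After 96 h at 37 °C in 5% CO₂, medium was removed. SYBR Green II (1:1000 in 1% Triton/PBS) was added for 1 h in the dark at room temperature, and fluorescence was read at Ex 485/Em 535 as a DNA-content measure of viability.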

[3] = Therapeutic index, ratio of EC50 for mouse J774.A1 cells to EC50 for antileishmanial activity against Leishmania mexicana MNYC/BZ/62/M379 amastigotes expressing red-shifted firefly luciferase from integrated ribosomal (28S) RNA locus infected in mouse J774.A1 cells; assay type: toxicity, cell-based; details: read-out: TI
Leishmania mexicana [4] = experiment: Antileishmanial activity against Leishmania mexicana MNYC/BZ/62/M379 amastigotes expressing red-shifted firefly luciferase from integrated ribosomal (28S) RNA locus infected in mouse J774.A1 cells assessed as reduction in parasite survival measured after 96 hrs by luminescence based analysis; assay type: functional, organism-based; details: MNYC/BZ/62/M379, J774.A1, 96 h
Procedure, shortened: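 J774A.1 macrophages infected with stationary-phase luciferase-expressing promastigotes at 10:1 parasites:macrophage, overnight at 37 °C, 5% CO₂. Non-internalized parasites washed off and 1 × 10⁴ cells/well replated in MEM/10% HI-FBS. Compounds in DMSO added as serial 3-fold dilutions (typically 10 μM–1 nM) for 96 h. Luciferase luminescence read; EC50 from log-transformed sigmoidal variable-slope fit. Mean ± SD of ≥2 independent experiments.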

[5] = Cytotoxicity against mouse J774.A1 cells assessed as reduction in cell survival measured after 96 hrs by SYBR Green II dye based analysis; assay type: toxicity
Procedure, shortened: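 Uninfected J774A.1 macrophages, 1 × 10⁴ cells/well in DMEM/10% HI-FBS, reattached 3 h, then exposed to compounds for 96 h. DNA content read after lysis with SYBR Green II (1:1000 in 1% Triton/PBS), 1 h dark at room temperature, fluorescence Ex 485/Em 535.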

[6] = Metabolic stability in pre-warmed pooled human liver microsomes assessed as half life at 1 uM measured upto 60 mins by LC-MS analysis; assay type: ADME, Microsome
Procedure, shortened: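 Compound at 1 μM final with 0.5 mg/mL pooled human or mouse liver microsomes, 1.3 mM NADP and 3.3 mM MgCl₂ in 100 mM potassium phosphate, pH 7.4. Reaction started with 1 U/mL G6PD at 37 °C with shaking.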

SMILES | survival at 0.1 µM (Leishmania mexicana [1]) | viability at 96 h, 0.1 µM [2] | selectivity ratio [3] | EC50 (Leishmania mexicana [4]) | EC50 at 96 h [5] | half-life at 1 µM [6]
COC1=CC(c2ccc[nH]2)=N/C1=C\Nc1ccccc1OC(F)(F)F | 69.9% | 81% | – | – | – | –
FC(F)(F)Oc1ccc(N/C=C2\N=C(c3ccc[nH]3)C3=C2CCCC3)cc1 | 84.9% | 92.7% | – | – | – | –
C[C@H]1CC[C@H](N/C=C2\N=C(c3ccc[nH]3)C=C2Oc2ccc(Cl)cc2)CC1 | 27.5% | 80.1% | 4.4 | 72.3 nM | 321 nM | –
C[C@H]1CC[C@H](N/C=C2\N=C(c3ccc[nH]3)C=C2c2ccc(OC(F)(F)F)cc2)CC1 | 81.6% | 116% | – | – | – | –
COC1=CC(c2ccc[nH]2)=N/C1=C\NC1CCCCC1 | 7.33% | 88.9% | > 25 | 40.5 nM | > 1000 nM | –
Clc1ccc(OC2=CC(c3ccc[nH]3)=N/C2=C\NC2CCCCCC2)cc1 | 19.8% | 100% | 5.8 | 63.7 nM | 367 nM | –
FC(F)(F)Oc1ccc(OC2=CC(c3ccc[nH]3)=N/C2=C\NC2CCCCCC2)cc1 | 43% | 82.8% | 4.1 | 155 nM | 642 nM | –
FC(F)(F)Oc1ccc(OC2=CC(c3ccc[nH]3)=N/C2=C\NCC2CCCCCC2)cc1 | 42.9% | 97.6% | 4.3 | 167 nM | 717 nM | –
CC1=C(C)/C(=C/NC2CCCCCC2)N=C1c1[nH]c(C)cc1C | 43.8% | 56.8% | – | 182 nM | – | –
C[C@H]1CC[C@H](N/C=C2\N=C(c3ccc[nH]3)C=C2Oc2cc(F)cc(F)c2)CC1 | 96.2% | 55.3% | – | – | – | –
COC1=CC(c2ccc[nH]2)=N/C1=C\NC1CCN(Cc2ccccc2)CC1 | 24.6% | 124% | 7.9 | 79.5 nM | 625 nM | –
FC(F)(F)Oc1ccc(OC2=CC(c3ccc[nH]3)=N/C2=C\N[C@H]2CC[C@H](C(F)(F)F)CC2)cc1 | 33.2% | 108% | 9.6 | 88.7 nM | 852 nM | –
FC(F)(F)Oc1ccc(OC2=CC(c3ccc[nH]3)=N/C2=C\NC2CCCCC2)cc1 | 52.7% | 81.3% | 11.7 | 84 nM | 982 nM | –
CCCCCCCCCCCN/C=C1\N=C(c2ccc[nH]2)C=C1OC | 11.9% | 112% | > 21 | 47.5 nM | > 1000 nM | –
CC1=C(C)/C(=C/NC23CC4CC(CC(C4)C2)C3)N=C1c1[nH]c(C)cc1C | 12.5% | 93.2% | 14 | 46.5 nM | 667 nM | –
CCC1=C/C(=C/NC2CCCCCCC2)N=C1c1ccc[nH]1 | 34.6% | 35.8% | – | – | – | –
CC1=C/C(=C/NC2CCCCCC2)N=C1c1ccc[nH]1 | 89% | 127% | – | – | – | –
CCCCCCN/C=C1\N=C(c2ccc[nH]2)C=C1Oc1ccc(OC(F)(F)F)cc1 | 46.1% | 110% | 3.6 | 303 nM | 1100 nM | –
CC1=C(C)/C(=C/Nc2ccc(C)cc2)N=C1c1ccc[nH]1 | 74% | 54.2% | – | – | – | –

SMILES | survival at 0.1 µM (Leishmania mexicana [1]) | viability at 96 h, 0.1 µM [2] | selectivity ratio [3] | EC50 (Leishmania mexicana [4]) | EC50 at 96 h [5] | half-life at 1 µM [6]
Fc1cc(F)cc(OC2=CC(c3ccc[nH]3)=N/C2=C\NC2CCCCCC2)c1 | 87.2% | 65.8% | – | – | – | –
Cc1ccc(N/C=C2\N=C(c3ccc[nH]3)C3=C2CCCC3)cc1.Cl | 112% | 95.1% | – | – | – | 42.1 min
FC(F)(F)Oc1ccc(C2=CC(c3ccc[nH]3)=N/C2=C\NC2CCCCCC2)cc1 | 77.9% | 95.8% | – | – | – | –
C[C@H]1CC[C@@H](N/C=C2\N=C(c3ccc[nH]3)C=C2Oc2ccc(OC(F)(F)F)cc2)CC1 | 79.9% | 112% | – | – | – | –
CC1=C(C)/C(=C/Nc2ccc(OC(F)(F)F)cc2)N=C1c1ccc[nH]1 | 102% | 77.2% | – | – | – | –
CCC1=C/C(=C/NC2CCCCCC2)N=C1c1ccc[nH]1 | 33.9% | 32.2% | – | – | – | –
Clc1ccc(N/C=C2\N=C(c3ccc[nH]3)C3=C2CCCC3)cc1 | 103% | 67.2% | – | – | – | –
CC1=C(C)/C(=C/Nc2ccc(Cl)cc2)N=C1c1ccc[nH]1 | 92.2% | 88.1% | – | – | – | –
COC1=CC(c2ccc[nH]2)=N/C1=C\Nc1ccc(Cl)cc1 | 9.85% | 95.4% | > 21 | 47 nM | > 1000 nM | –
CCC1=C(CC)/C(=C/NC2CCCCCCC2)N=C1c1ccc[nH]1 | 17% | 29.5% | – | – | – | –
CCCCCCCCCCCN/C=C1\N=C(c2ccc[nH]2)C=C1Oc1ccc(OC(F)(F)F)cc1 | 58% | 96.7% | – | – | – | –
CC1=C/C(=C/NC2CCCCCCC2)N=C1c1ccc[nH]1 | 48.6% | 150% | – | – | – | –
CCCCCCCCCCCCCCCCOP(=O)([O-])OCC[N+](C)(C)C [MILTEFOSINE] | 0.02% | 39.2% | > 29 | 3460 nM | > 100000 nM | –
C(/NC1CCCCCCC1)=C1/N=C(c2ccc[nH]2)C2=C1CCCC2 | 33.4% | 75.8% | – | – | – | –
CC1=C(C)/C(=C/Nc2ccc(Oc3ccc(C)cc3)cc2)N=C1c1ccc[nH]1 | 111% | 66.2% | – | – | – | –
COc1ccc(Oc2ccc(N/C=C3\N=C(c4ccc[nH]4)C(C)=C3C)cc2)cc1 | 108% | 65.9% | – | – | – | –
FC(F)(F)Oc1ccc(OC2=CC(c3ccc[nH]3)=N/C2=C\NC2CCCCCCC2)cc1 | 37.6% | 92.9% | 9.9 | 99 nM | 982 nM | –
CC1=C(C)/C(=C/NCC2CCCCCC2)N=C1c1ccc[nH]1 | 14.2% | 53.2% | 17 | 91.7 nM | 1600 nM | –
CCC1=C(CC)/C(=C/NC2CCCCCC2)N=C1c1ccc[nH]1 | 27.5% | 26.7% | – | – | – | –
